Reference: ChEMBL document CHEMBL1152997, “Prevalence of and molecular basis for tuberculosis drug resistance in the Republic of Georgia: validation of a QIAplex system for detection of drug resistance-related mutations” (2008)

Key:
Type in all cases: functional
[1] = test system: Mycobacterium tuberculosis; experiment: Antimycobacterial activity against Mycobacterium tuberculosis clinical isolates from tuberculosis patient assessed as percent resistant isolates at 2 ug/ml by absolute-concentration method
Procedure, shortened: (§1)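 Consecutive clinical M. tuberculosis isolates (196), Tbilisi, Jan–Mar 2006, primary culture on Lowenstein-Jensen medium. Suspension adjusted to 1 McFarland in sterile saline. 0.2 ml was plated onto drug-containing solid medium: a 10-fold dilution series for the 2, 4 and 40 µg/ml media, and a 100-fold dilution for the 0.2 µg/ml medium. Incubation at 37°C, 5–10% CO2, 28 days.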

[2] = test system: Mycobacterium tuberculosis; experiment: Antimycobacterial activity against Mycobacterium tuberculosis clinical isolates from tuberculosis patient assessed as percent resistant isolates at 0.2 ug/ml by absolute-concentration method; procedure, shortened: as §1
[3] = test system: Mycobacterium tuberculosis; experiment: Antimycobacterial activity against Mycobacterium tuberculosis clinical isolates from tuberculosis patient assessed as percent resistant isolates at 40 ug/ml by absolute-concentration method; procedure, shortened: as §1
[4] = test system: Mycobacterium tuberculosis; experiment: Antimycobacterial activity against Mycobacterium tuberculosis clinical isolates from tuberculosis patient assessed as percent resistant isolates at 4 ug/ml by absolute-concentration method; procedure, shortened: as §1

## CC[C@@H](CO)NCCN[C@@H](CC)CO [ETHAMBUTOL]
[1]
  Activity: 2.6%

## NNC(=O)c1ccncc1 [ISONIAZID]
[2]
  Activity: 20.9%

## CO[C@H]1/C=C/O[C@@]2(C)Oc3c(C)c(O)c4c(O)c(c(/C=N/N5CCN(C)CC5)c(O)c4c3C2=O)NC(=O)/C(C)=C\C=C\[C@H](C)[C@H](O)[C@@H](C)[C@@H](O)[C@@H](C)[C@H](OC(C)=O)[C@@H]1C [RIFAMPIN]
[3]
  Activity: 9.2%

## CN[C@@H]1[C@H](O[C@H]2[C@H](O[C@H]3[C@H](O)[C@@H](O)[C@H](N=C(N)N)[C@@H](O)[C@@H]3N=C(N)N)O[C@@H](C)[C@]2(O)C=O)O[C@@H](CO)[C@H](O)[C@H]1O [STREPTOMYCIN]
[4]
  Activity: 25%
